The record followed here is ChEMBL document CHEMBL1156109, “Synthesis and antioxidant properties of dendritic polyphenols” (Bioorg Med Chem Lett, 2009).

Molecules are shown by their SMILES. Calls of active or inactive are those of the source. The calls are words filed in the database; no cut-off is given here. Bounds are passed on as bounds.

Experiment [1] is described as follows: Prooxidant effect on Cu2+-induced pBR322 DNA damage at 0.35 to 45 uM after 1 hr. The experiment is classed as functional. The procedure, abridged:
(§1)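 Pro-oxidant test: pBR322 plasmid incubated with 10 μM Cu2+ at 37 °C for 1 h with compound at final 0.35–45 μM. DNA damage judged by agarose gel electrophoresis.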

Experiment [2] concerns Radical scavenging activity. Kind of experiment: Antioxidant activity assessed as DPPH free radical scavenging activity within 1 mins. The experiment is classed as functional. (DPPH is a stable violet radical that fades when it is reduced.)
The nature of experiment [3]: Antioxidant activity assessed as protection against AAPH-induced pBR322 plasmid DNA strand open circular form at 0.35 to 45 uM after 4 hrs by agarose gel electrophoresis. Format: functional. The procedure, abridged: (§2)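 pBR322 plasmid DNA incubated with AAPH (final 10 mM) at 37 °C for 4 h, with or without antioxidant at final 0.35–45 μM. Agarose electrophoresis then compares supercoiled and open circular band intensities with a no-AAPH control.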

Experiment [4] has as its system Radical scavenging activity. The experiment can be described thus: Antioxidant activity assessed as DPPH free radical scavenging activity within 10 mins. The experiment is classed as functional.
Experiment [5] can be described thus: Antioxidant activity assessed as inhibition of AAPH-induced lipid peroxidation in human plasma LDL after 18 hrs by gel electrophoresis. Format: functional, cell-free. The procedure, abridged: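 LDL oxidized with 10 mM AAPH for 18 h at 37 °C, with or without antioxidant. Azo initiator used instead of Cu2+ so that metal pro-oxidant effects are avoided. Read-out is anodic migration on agarose gel, with AAPH-oxidized LDL set as 100% migration.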

The nature of experiment [6]: Antioxidant activity against linoleic acid assessed as inhibition of beta-carotene bleaching at 12 uM after 180 mins. Details: scale not given: the % may be the effect or the level left. Format: functional. The procedure, abridged: (§3)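 Linoleic acid/β-carotene emulsion held at 50 °C for 180 min with antioxidant across a range of concentrations. Bleaching of β-carotene followed as A470. % A470 = (sample A470 at 180 min / at 0 min ×100) minus the same ratio for a no-antioxidant control.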

A short description of experiment [7]: Antioxidant activity against linoleic acid assessed as inhibition of beta-carotene bleaching after 180 mins. The experiment is classed as functional. The procedure, abridged: as §3
The nature of experiment [8]: Antioxidant activity assessed as protection against AAPH-induced pBR322 plasmid DNA strand open circular form at 11 to 45 uM after 4 hrs by agarose gel electrophoresis. Format: functional. The procedure, abridged:
(§4)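 pBR 322 plasmid DNA incubated with AAPH (10 mM final) at 37 °C for 4 h, with or without antioxidant (0.35-45 μM final). Samples then run on agarose electrophoresis. Protection was judged from the supercoiled (S) band intensity against a control without AAPH. AAPH converts the DNA to the open circular (O) form.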

The nature of experiment [9]: Antioxidant activity assessed as protection against AAPH-induced pBR322 plasmid DNA strand open circular form at <5 uM after 4 hrs by agarose gel electrophoresis. Format: functional. The procedure, abridged: as §4
Experiment [10] is described as follows: Prooxidant effect on Cu2+-induced pBR322 DNA damage at 3 to 45 uM after 1 hr. Format: functional.
A short description of experiment [11]: Antioxidant activity assessed as protection against AAPH-induced pBR322 plasmid DNA strand open circular form at 5 uM after 4 hrs by agarose electrophoresis. The experiment is classed as functional. The procedure, abridged: as §4
A short description of experiment [12]: Antioxidant activity assessed as protection against AAPH-induced pBR322 plasmid DNA strand open circular form at >= 45 uM after 4 hrs by agarose gel electrophoresis. Format: functional. The procedure, abridged: as §2
The nature of experiment [13]: Prooxidant effect on Cu2+-induced pBR322 DNA damage at 25 to 45 uM after 1 hr. The experiment is classed as functional. The conditions noted are these: 23 and 45 uM; in the assay text read “23 and 45 uM” for “25 to 45 uM”. The procedure, abridged:
as §1

The term IC50 denotes the point on the concentration scale where inhibition reaches its midpoint.

For the molecule `Cc1c(C)c2c(c(C)c1O)CCC(C)(C(=O)O)O2` (centres undefined) [TROLOX], in experiment [1], the outcome was Active. Moreover, the 50% inhibitory concentration (IC50) in experiment [2] was found to be 27.6 µM. The result in experiment [3] was inactive.

As for `COc1cc(C=O)ccc1O` [VANILLIN], in [4], the IC50 was > 100 µM. In addition, the outcome in experiment [5] and in experiment [1] was inactive. For the same molecule, in experiment [6], the Activity is < 5%.

`NCc1ccc(CN)cc1`: the Activity in [6] stood at 16%.

Turning to `COc1cc(CN(Cc2ccc(CN(Cc3cc(I)c(O)c(OC)c3)Cc3cc(I)c(O)c(OC)c3)cc2)Cc2cc(I)c(O)c(OC)c2)cc(I)c1O`, in experiment [5], the Activity entry was “Dose-dependent effect”. In experiment [7], the result was Active. The outcome in [3] was inactive.

Take `COc1cc(CN(Cc2ccc(CN(Cc3cc(OC)c(O)c(OC)c3)Cc3cc(OC)c(O)c(OC)c3)cc2)Cc2cc(OC)c(O)c(OC)c2)cc(OC)c1O`: the Activity result in [5] is “Dose-dependent effect”. Moreover, the result in experiment [7], in experiment [8], in [10] and in [11] was Active. For the same molecule, the outcome in [9] was inactive.

As for `COc1cc(C=O)cc(OC)c1O` [SYRINGALDEHYDE], the IC50 in experiment [4] was > 100 µM. Further, the result in experiment [5] and in experiment [1] was inactive. In addition, in experiment [6], the Activity was 12%.

For `O=c1c(O)c(-c2ccc(O)c(O)c2)oc2cc(O)cc(O)c12`, the outcome in experiment [8] and in experiment [10] was Active. Moreover, the result in experiment [9] and in [11] was inactive.

Turning to `COc1cc(CN(Cc2ccc(CN(Cc3ccc(O)c(OC)c3)Cc3ccc(O)c(OC)c3)cc2)Cc2ccc(O)c(OC)c2)ccc1O`, in experiment [5], the Activity entry was “Dose-dependent effect”. The result in [7], in experiment [12] and in experiment [13] was Active.
